Rows were chosen to be rich in hits. Some 27% of all compounds tested hit in one or more screens of this group.
CYP2C9 inhib: blocks human cytochrome P450 2C9; P11712; 96,000 tested, 20% active; CYP2C9 Supersomes, luciferin-H conversion, luminescence; inhibition, % at 5 µM;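 active = blocking of liver enzyme CYP2C9 beyond about 50% at 5 µM, limit read from the data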
CYP2C9 act: increases human cytochrome P450 2C9 activity. P11712. recombinant CYP2C9, luciferin-H conversion, luminescence; stronger effect = higher value; factor 1 = untreated enzyme, 0 = blocked. activation factor at 5 µM. 96,000 tested, 1.4% active. AID 1024;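 active = activation factor of 2 or more for CYP2C9 at a 5 µM dose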;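 also: 0 = sulfaphenazole-blocked wells and 1 = vehicle-only wells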
CYP2C19 activ: increases human CYP2C19 enzyme activity; P33261; activation factor at 5 µM; recombinant CYP2C19, luciferin-H EGE luminescence; stronger effect = higher value; 0 = fully inhibited enzyme, 1 = untreated enzyme; 96,000 tested, under 10 active;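 active = activation factor of at least 2 at 5 µM in the primary screen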;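 also: 0 = wells with 2.5 mM tranylcypromine and 1 = vehicle-only wells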
CYP2C19 inh: inhibitors of human CYP2C19; CYP2C19 Supersomes, luciferin-H EGE luminescence, 30 min; P33261; inhibition, % at 5 µM; 96,000 tested, 21% active;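 active = CYP2C19 inhibition above a set limit at 5 µM in the primary screen, cut at about 50% in these data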;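 also: plate controls were negative control wells for no effect and 2.5 mM tranylcypromine positive control for full effect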
Cav32 inh: inhibitors of human Cav3.2 T-type calcium channel; O95180; Cav3.2-expressing cells, Fluo-4 calcium fluorescence FDSS; stronger effect = lower value; B-score at 10 µM; 100,000 tested, 4% active; AID 449739;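 active = single-dose well whose peak fluorescence ratio is a statistical outlier from its plate by either plate-standardised score or position-corrected B-score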
Rev-RRE block: HIV Rev-RRE protein-RNA interaction inhibition; 97,000 tested, 0.79% active; Rev peptide-RRE RNA binding, FRET; inhibition, % at 8 µM; P05866;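 active = inhibition above the screen-wide mean plus 3 SD, cut at about 35% in these data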;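 also: 0% = median DMSO wells and 100% = median Neomycin B control wells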
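Assay system: Rev peptide and RRE RNA, both fluorescently labelled; times: 5 min preincubation and 15 min binding, 25 °C; detection: FRET, ex 480 nm, em 540 and 671 nm; read-out basis: % inhibition from 671/540 nm acceptor-to-donor ratio, scaled between controls; benchmarks: DMSO low control, neomycin B high control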
The depositor's hits bear a star; · = no result shown.

SMILES	CYP2C9 inhib	CYP2C9 act	CYP2C19 activ	CYP2C19 inh	Cav32 inh	Rev-RRE block
O=C(CN1C(=O)COc2ccccc21)N(Cc1cccnc1)Cc1cccc(F)c1	91*	0.1	0.1	87*	-0.01	4
O=S(=O)(N/N=C\c1ccc2c(c1)OCO2)c1ccc(Cl)cc1	86*	0.1	0.6	36	-0.71	-2
COc1ccc(NC(=O)C2CCCN2S(=O)(=O)c2ccc(F)cc2)cc1 (configuration not stated)	93*	0.1	0.4	64*	1.3	1
Cc1cc(C(=O)CN2C(=O)c3cccc(N)c3C2=O)c(C)n1Cc1cccs1	-138	2.4*	0.1	91*	-1.1	8
Cc1ccccc1-n1c(-c2ccncc2)n[nH]c1=S	29	0.7	0.5	54*	0.28	·
COc1ccc(/C=C/c2ccccc2)cc1[C@H]1[C@H]2C=CC[C@@H](C)[C@@H]2C(=O)N1Cc1ccccc1	·	·	·	·	-1.6	·
CC(=O)N1CCC2(CC1)CC(=O)c1cc(OCC(=O)NCc3ccco3)ccc1O2	-31	1.3	0.9	7	-0.8	8
Cc1cc(C)n(C(=O)C23CC4CC(CC(C4)C2)C3)n1	3	1	1	-3	-5.6*	3
COc1ccc2nc(NC(=O)CSc3nccc(C)n3)sc2c1	14	0.9	0.7	30	-0.54	5
CCOC(=O)Nc1nc(-c2ccccc2)c(C(=O)c2ccccc2)s1	30	0.7	0.8	22	-2.6	0
Cc1ccccc1Cn1ccc(NC(=O)c2cnn3c(C(F)(F)F)cc(-c4ccco4)nc23)n1	61*	0.4	0.5	48	-3.2	-6
CCC(c1nnnn1Cc1ccc2c(c1)OCO2)N1CCN(c2ccc(F)cc2)CC1 (configuration not stated)	87*	0.1	0.6	43	·	14
CCCS(=O)(=O)N1CCCC(C(=O)NC2CCCC(C)C2C)C1 (configuration not stated)	37	0.6	0.4	56*	0.083	-2
Cn1c(=O)c2c(nc(SC3C(=O)CC(C)(C)CC3=O)n2C)n(C)c1=O	-32	1.3	1.2	-22	0.59	·
NC(Cc1cccc2nsnc12)C(=O)O (configuration not stated)	6	0.9	1	2	1.1	-2
O=C(c1ccco1)N1CCN=C1SCc1cccnc1	-7	1.1	0.9	12	0.95	3
CCn1c(SCC(N)=O)nc2ccccc2c1=O	-8	1.1	1.1	-11	-2.2	3
COCCNc1nc2c(c(=O)n(C)c(=O)n2C)n1Cc1cccc(C(F)(F)F)c1	6	0.9	0.8	24	0.86	1
CC(Cc1ccccc1)NC(=O)CSc1nc2nc3c(cc2c(=O)n1-c1ccccc1)COC(C)(C)C3 (configuration not stated)	8	0.9	1	0	0.27	8
CCCCCCn1cnc2c(c1=O)c1nc3ccccc3nc1n2Cc1cccs1	6	0.9	1	1	-0.98	8
CC(=O)Nc1ccc(Nc2ncnc3c2cnn3-c2ccc(C)cc2C)cc1	52*	0.5	0.5	54*	0.77	10
COc1ccc(C(CC(=O)NCCCN2CCOCC2)NS(=O)(=O)c2ccc(C)cc2)cc1 (configuration not stated)	-12	1.1	1.1	-11	·	-2
CCC(Oc1ccccc1)C(=O)N1CCN(C(=O)C(CC)Oc2ccccc2)CC1 (configuration not stated)	84*	0.2	0.6	42	0.41	-3
Cc1ccc(N(Cc2ccc(C(=O)NC3CCCCC3)cc2)S(C)(=O)=O)cc1C	8	0.9	0.9	6	0.8	9
COC(=O)c1cc(COc2ccc3oc(C)c(C(=O)OC(C)C)c3c2)c(C)o1	84*	0.2	0.1	88*	-0.25	9
SMILES	CYP2C9 inhib	CYP2C9 act	CYP2C19 activ	CYP2C19 inh	Cav32 inh	Rev-RRE block
O=C(Nc1cccc(Cl)c1)N1CCN2C(=O)c3ccccc3C12c1ccccc1 (configuration not stated)	57*	0.4	0.5	49	-6.6*	12
CCOc1cccc(-c2nc(C(N)=O)c3[nH]c(=O)n(-c4cccc(Cl)c4)c3n2)c1O	-2	1	1.2	-22	0.65	4
C=CCn1c(-c2ccc(N)cc2)nc2ccccc21	33	0.7	0.8	23	0.32	4
CCC(c1nnnn1Cc1ccco1)N(CCc1ccccc1)Cc1cc2cc(C)ccc2[nH]c1=O (configuration not stated)	48	0.5	0.6	42	-2.2	·
O=C1/C(=C/c2cccnc2)Sc2ccccc21	66*	0.3	0.2	78*	-2.3	32
COC(=O)Cn1cnc(=O)c(C#N)c1/C=C/N(C)C	0	1	1.1	-14	0.44	5
